Most compounds without a hit are left out; they make up all but 2.6% or so of the library.
Ecoli rRNA inh – selective bacterial rRNA inhibition in E. coli; E. coli WT GFP vs humanized-ribosome RFP mutants, fluorescence, 24 h; active compounds read low; DMSO median 0, no signal -100; GFP signal change (wild-type ribosome), % (test concentration not listed); actives 1.6% (n = 350,000);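 active = significant combined selectivity score with lowered wild-type GFP, culture density cut under 30%, mutant RFP and density less affected; inactive = any of these conditions unmet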
Env fusion inh – blocks HIV Env-driven cell-cell fusion | HeLa-JRFL Env/CEM21 cell fusion, luciferase | inhibition, % at 12.3 µM | actives 1.1% (n = 360,000) | AID 651610;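 active = mean replicate inhibition score of at least 50 and every replicate individually at or above 50; inconclusive = only one of the two criteria met; inactive = mean below 50 and not all replicates reaching 50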
S100A4 MyoIIA – S100A4-myosin IIA interaction inhibition; P26447; S100A4/TAMRA-MyoIIA peptide fluorescence polarization; inhibition, % at 10.7 µM; actives 0.14% (n = 360,000); AID 652163;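 active = mean inhibition of at least 70% across replicates, with every replicate also reaching that level; inconclusive = mean inhibition reaches 70% but some replicates fall short; inactive = mean inhibition below 70%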
Target sequence (P26447 whole entry, looked up): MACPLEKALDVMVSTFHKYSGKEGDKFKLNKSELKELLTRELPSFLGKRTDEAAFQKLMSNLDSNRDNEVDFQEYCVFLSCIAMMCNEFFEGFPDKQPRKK
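Material: S100A4 monomer protein / Buffer or medium: 50 mM HEPES pH 7.2, 10 mM CaCl2, 100 mM KCl / Times: 5 min incubation before reading / Benchmarks: neutral control DMSO, positive control TFP / Reagent: labelled myosin peptide probe, 5 nM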
miR-122 sensor – inhibitors of miR-122 in Huh7 cells | Huh7 miR-122 Renilla luciferase sensor, 48 h; neutral wells = 0, positive control = 100 | actives 0.3% (n = 340,000) | activation (reporter increase), % at 12.5 µM | AID 602342;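 active = mean replicate activation score at least 90 and every replicate individually at or above 90; inconclusive = only one of the two criteria met; inactive = neither criterion met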;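 note: higher luciferase means less miR-122 activity so hits act as miR-122 inhibitors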
Vif inh – blocks HIV Vif function; inhibition, % at 7.49 µM; HEK293T cells, Vif self-association by quenched fluorescence, imaging, 24 h; AID 602346; actives 0.35% (n = 340,000); in the data active = inhibition above about 50%, passing the limit was not always enough; inconclusive = no clear call, values can overlap the other calls; inactive = below about 31%
FN deposition inh – fibronectin deposition inhibition. AH1F fibroblasts, Alexa488-fibronectin deposition fluorescence, overnight. inhibition, % at 12.6 µM. actives 0.086% (n = 350,000). AID 743247;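 active = mean inhibition across replicates of 30% or more, regardless of how many single replicates reach that level; inconclusive = mean under 30% yet at least half of replicates reach 30%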
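Material: AH1F fibroblasts assembling fluorescent fibronectin matrix; amount: 10000 AH1F cells/well; medium: DMEM, 2% serum; reagent: Alexa488-fibronectin, 24 nM final in well; dosing: single compound dose, delivered by pin transfer; incubation: 1 h adhesion, overnight exposure; detection: fluorescence after three HBSS washes, excitation 485 nm, emission 525 nm; measure: fibronectin deposition inhibition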
Numbers stand for hits; n = inactive; u = inconclusive; x = no result shown; + = active, no number; [ ] = dose if it differs, or a comment.

SMILES	Ecoli rRNA inh	Env fusion inh	S100A4 MyoIIA	miR-122 sensor	Vif inh	FN deposition inh
CCCC(=O)Nc1ccc2c(c1)OC[C@H](C)N(C)C[C@H](C)[C@@H](OC)CN(C)C2=O	n	x	n	x	x	n
C/C=C/c1ccc2c(c1)O[C@@H](CN(C)C(=O)CC)[C@H](C)CN([C@@H](C)CO)S2(=O)=O	n	n	n	n	x	x
CCN(c1ccccc1)S(=O)(=O)c1ccc(OC)c(NC(=O)c2ccccc2OC)c1	n	n	n	n	n	n
O=C(Nc1ccccc1F)N[C@H]1CC[C@H](CCNC(=O)C2CCOCC2)O[C@H]1CO	n	n	n	x	x	n
Cn1ccsc1=NC(=O)c1ccc(Cl)cc1	-27.1	n	n	x	n	n
COc1ccc(-c2cc(C(F)(F)F)nc(S(=O)(=O)CCCC(=O)Nc3cccnc3Cl)n2)cc1OC	n	n	n	x	115	n
Cc1cc(C)nc(N/N=C/C(Cl)=C/c2ccccc2)n1	-26.0	x	n	n	n	x
CSc1ccccc1OCc1cc(C(=O)N2CCCC2c2nonc2C)no1 (stereo not given)	n	n	n	n	n	n
C[C@@H]1CN([C@@H](C)CO)C(=O)Cc2cc(NS(=O)(=O)c3cn(C)cn3)ccc2O[C@H]1CN(C)Cc1ccc(C(=O)Nc2ccccc2N)cc1	n	x	n	x	x	n
C#CCn1c(S(=O)(=O)Cc2ccc(OC)cc2)nc(-c2ccccc2)c1-c1ccccc1	x	82	x	n	n	n
C#CCN(C[C@H]1[C@H](OC(=O)Nc2cccs2)[C@H](OC(=O)Nc2cccs2)CN(C(=O)OC(C)C)N1C(=O)OC(C)C)S(=O)(=O)c1ccc(C)cc1	n	117	n	x	x	x
CCOC(=O)c1c(CN2CCCCC2)n(C)c2cc(Br)c(O)c(CN(C)C)c12	x	x	x	n	x	x
CCCn1c(SCC(=O)N2c3ccccc3Sc3ccccc32)nc2c1c(=O)n(C)c(=O)n2C	x	n	x	n	n	+
Cc1ccccc1S(=O)(=O)N(C)C[C@H]1OCc2ccccc2-c2ccccc2C(=O)N([C@@H](C)CO)C[C@@H]1C	n	x	x	x	x	n
C[C@H](CO)N1C[C@H](C)[C@@H](CN(C)C(=O)Nc2ccc3c(c2)OCO3)Oc2c(NC(=O)NC3CCCCC3)cccc2C1=O	n	x	x	x	x	x
CN1/C(=C\C(=S)Nc2ccccc2)C(C)(C)c2ccccc21	x	53	n	n	n	n
C[C@@H]1CCCCO[C@@H](CN(C)Cc2ccc(C(F)(F)F)cc2)[C@H](C)CN([C@H](C)CO)C(=O)c2cc(NC(=O)C3CCCCC3)ccc2O1	n	70.6[16.7 µM]	x	n	x	x
C=CCNC(=S)Nc1ccc(N2CCOCC2)c(S(=O)(=O)Nc2ccccc2Cl)c1	-33.8	n	n	n	n	n
C[C@H](CO)N1C[C@H](C)[C@H](CN(C)Cc2ccc(Cl)c(Cl)c2)OCCCC[C@H](C)Oc2ccc(NS(=O)(=O)c3ccc(F)cc3)cc2C1=O	n	88.5[16.7 µM]	n	n	x	n
Cc1ccc(NC(=O)c2ccc([N+](=O)[O-])o2)cc1S(=O)(=O)N1CCOCC1	-23	n	n	n	n	x
CCCCn1c(SCc2nc(N)nc(Nc3ccccc3C)n2)nc2ccccc2c1=O	x	x	x	n	n	x
COc1ccc(NC(=O)N(C)C[C@H]2OCCCC[C@@H](C)Oc3ccc(NC(=O)Cc4ccccc4)cc3C(=O)N([C@@H](C)CO)C[C@@H]2C)cc1	n	n	n	n	x	x
COc1ccccc1/C=C/C(=O)Nc1nc(N)n(-c2ccccc2)n1	-25	n	n	x	n	n
Cc1cc(C(=O)Nc2cccc3c2O[C@H](CN(C)C(=O)NC(C)C)[C@H](C)CN([C@@H](C)CO)C3=O)n(C)n1	n	x	n	n	x	n
C=C/C=C/[C@@H]1C(=C)CN2[C@H]1[C@H](Cc1ccccc1)OC(=O)[C@@H]2Cc1ccccc1	x	n	n	x	x	x
SMILES	Ecoli rRNA inh	Env fusion inh	S100A4 MyoIIA	miR-122 sensor	Vif inh	FN deposition inh
CCOC(=O)N/N=C/c1ccccc1OCc1ccc(Cl)cc1	-25.1	n	n	x	n	n
COc1ccc(S(=O)(=O)NCc2ccccc2)cc1	x	n	x	113	n	x
COc1cccc(C#Cc2ccc3c(c2)O[C@@H](CN(C)C)[C@@H](C)CN([C@H](C)CO)S3(=O)=O)c1	n	n	n	n	x	x
CC(C)CNS(=O)(=O)c1ccc(CCC(=O)N2CCN(Cc3ccc4c(c3)OCO4)CC2)cc1	x	79	x	n	n	n
O=C1OC(CN2CCOCC2)CN1N=Cc1ccc([N+](=O)[O-])o1 (stereo not given)	x	n	n	n	n	n
CCOC(=O)CN1C(=O)S/C(=C\c2ccc(-c3ccc(C(=O)O)c(Cl)c3)o2)C1=O	-24	n	n	n	n	n
C[C@@H]1CN([C@@H](C)CO)C(=O)c2ccccc2-c2ccccc2CO[C@@H]1CN(C)Cc1ccc(F)cc1	n	x	x	x	x	n
COc1ccc(S(=O)(=O)NC[C@@H]2CC[C@H]3[C@H](CN3Cc3cc(F)ccc3F)O2)cc1	x	60[16.7 µM]	n	x	x	x
CCOC(=O)CNC(=S)N(Cc1ccccc1)Cc1cccs1	-26.4	n	n	n	n	n
Cc1ccc(S(=O)(=O)n2nc(C)c(Br)c2C)c(C)c1C	x	x	x	105	n	x
CC(C)(C)C1CCC(=NNc2nc3ccccc3[nH]2)CC1 (stereo not given)	-23.0	n	n	n	n	n
C[C@@H]1CCCCO[C@@H](CN(C)CC2CC2)[C@H](C)CN([C@@H](C)CO)C(=O)c2cc(NC(=O)CCCN(C)C)ccc2O1	n	x	n	x	x	x
CCCNC(=O)C[C@@H]1CC[C@H]2[C@@H](COC[C@H](O)CN2C(=O)C2CCOCC2)O1	n	x	n	n	x	n
O=[N+]([O-])c1ccc(N2CCC(=NOCc3ccc(Cl)cc3)CC2)cc1	x	75	x	n	n	n
O=C(Nc1cc(F)ccc1F)N1CC(=O)N2[C@H](CO)[C@H](c3ccc(C#CC4CCCC4)cc3)[C@@H]2C1	n	x	n	x	x	n
CCCN1C(=O)/C(=C/c2ccc(N3CCCC3)c(C)c2)NC1=S	x	n	x	n	147.1	n
C[C@@H]1CN([C@H](C)CO)C(=O)c2cc(NC(=O)CCN3CCOCC3)ccc2O[C@@H]1CN(C)S(=O)(=O)c1ccc(F)cc1	n	n	n	n	x	x
CN1C(=O)c2cc(NC(=O)c3cccs3)ccc2OC[C@H]2O[C@@H](CC(=O)NCCN3CCCCC3)CC[C@@H]21	n	n	n	n	x	n
CC(C)NC(=O)N(Cc1ccc(Cl)cc1)Cc1cccs1	-24	n	n	x	n	n
Cc1ccccc1-c1cnc2c(c1)C(=O)N([C@H](C)CO)C[C@@H](C)[C@@H](CN(C)CC1CCOCC1)O2	n	n	n	n	x	x
C[C@H]1CN([C@@H](C)CO)C(=O)Cc2cc(NC(=O)C3CCCCC3)ccc2O[C@H]1CN(C)S(=O)(=O)c1ccc(Cl)cc1	n	73.6[16.7 µM]	n	n	x	x
CC1=CC(C)(C)N(S(=O)(=O)c2ccc(C)cc2)c2cc(C)ccc21	x	x	x	94	n	x
O=S(=O)(Nc1nc2ccccc2nc1NCCO)c1cccc(Cl)c1	x	n	x	n	n	n
Cc1ccccc1CSCc1nc(N)nc(Nc2ccccc2C)n1	n	n	n	n	n	n
